Measured values taken from article PMC7609460 (Heliyon, 2020).

Assays:
Format in all cases: cell-based
U87MG glioblastoma cells = experiment: Resazurin reduction assay; details: Homo sapiens, U-87 MG, 72 h
In short: (§1)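 Resazurin reduction read after 72 h at 37 °C in humidified 5% CO2; fluorescence at 544 nm excitation and 590 nm emission. Test samples were dissolved in DMSO (final ≤0.1%). IC50 is the concentration that gives 50% inhibition of proliferation, derived by linear regression. Degree of resistance is IC50 in the resistant line divided by IC50 in its parental line. Selectivity index is IC50 in AML12 divided by IC50 in HepG2.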

[1] = system: CEM/ADR5000 leukemia cells (P-glycoprotein-overexpressing); experiment: Resazurin reduction assay; details: for IC50: Homo sapiens, ADR5000, 72 h; for Degree of resistance: ratio IC50 CEM/ADR5000 / IC50 CCRF-CEM
In short: as §1

normal AML12 hepatocytes = experiment: Resazurin reduction assay; details: for IC50: Mus musculus, AML12, 72 h; for Selectivity index: ratio IC50 AML12 hepatocytes / IC50 HepG2
In short: as §1

[2] = system: HCT116 (p53+/+) colon cancer cells; experiment: Resazurin reduction assay; details: Homo sapiens, HCT-116, 72 h
In short: as §1

[3] = system: MDA-MB-231-pcDNA breast adenocarcinoma cells; experiment: Resazurin reduction assay; details: 72 h
In short: as §1

[4] = system: HCT116 (p53-/-) colon adenocarcinoma cells; experiment: Resazurin reduction assay; details: for IC50: Homo sapiens, HCT-116, 72 h; for Degree of resistance: ratio IC50 HCT116 (p53-/-) / IC50 HCT116 (p53+/+)
In short: as §1

[5] = system: HepG2 hepatocarcinoma cells; experiment: Resazurin reduction assay; details: Homo sapiens, HepG2, 72 h
In short: as §1

CCRF-CEM leukemia cells = experiment: Resazurin reduction assay; details: Homo sapiens, 72 h
In short: as §1

[6] = system: U87MG.ΔEGFR glioblastoma cells; experiment: Resazurin reduction assay; details: for IC50: 72 h; for Degree of resistance: ratio IC50 U87MG.ΔEGFR / IC50 U87MG
In short: as §1

[7] = system: MDA-MB-231-BCRP breast adenocarcinoma cells; experiment: Resazurin reduction assay; details: for IC50: MDA-MB-231/BCRP, 72 h
In short: as §1

CCRF-CEM cells [8] = experiment: Cell cycle distribution by flow cytometry; details: 24 h treatment
In short: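 CCRF-CEM cells (1×10^6) were treated for 24 h under standard culture conditions with various concentrations of test sample, or with DMSO (0.1% final) as control. Cell-cycle phases were read by flow cytometry from propidium iodide fluorescence of individual nuclei. At least three independent experiments, each with three repetitions.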

CCRF-CEM cells [9] = experiment: Flow cytometric analysis of ROS production; details: 24 h, 50 μM, non-treated cells 0.6%

| Structure (SMILES) | IC50 (U87MG glioblastoma cells) | IC50 [1] | Degree of resistance [1] | IC50 (normal AML12 hepatocytes) | Selectivity index (normal AML12 hepatocytes) | IC50 [2] | IC50 [3] | IC50 [4] | IC50 [5] | IC50 (CCRF-CEM leukemia cells) | IC50 [6] | IC50 [7] | Degree of resistance [4] | Degree of resistance [6] | cell cycle arrest phase (CCRF-CEM cells [8]) | Degree of resistance ([7]; ratio IC50 MDA-MB-231-BCRP / IC50 MDA-MB-231-pcDNA) | ROS levels (CCRF-CEM cells [9]) |
| --- | --- | --- | --- | --- | --- | --- | --- | --- | --- | --- | --- | --- | --- | --- | --- | --- | --- |
| COc1cc(-c2cc(=O)c3c(O)cc(O[C@@H]4O[C@H](CO)[C@@H](O)[C@H](O)[C@H]4O)cc3o2)ccc1O [Compound 3, chrysoeriol-7-O-β-D-glucopyranoside] | 24.9 ± 2.19 µM | 18.7 ± 1.25 µM | 0.90 | > 100 µM | > 2.92 | 30.7 ± 4.04 µM | > 100 µM | 28.4 ± 1.72 µM | 34.2 ± 2.86 µM | 20.8 ± 1.76 µM | 21.1 ± 0.92 µM | > 100 µM |  |  |  |  |  |
| O=c1cc(-c2ccc(O)cc2)oc2cc(O[C@@H]3O[C@H](CO)[C@@H](O)[C@H](O)[C@H]3O)cc(O)c12 [Compound 4, Apigenin-7-O-β-D-glucopyranoside] | > 100 µM | > 100 µM | > 9.62 | > 100 µM |  | > 100 µM | > 100 µM | > 100 µM | > 100 µM | 10.4 ± 1.17 µM | > 100 µM | > 100 µM |  |  |  |  |  |
| O=c1cc(-c2ccc(O)c(O)c2)oc2cc(O)cc(O)c12 [Compound 6, luteolin] | 22.7 ± 2.2 µM | 27 ± 1.29 µM | 2.46 | > 100 µM | > 3.45 | 28.3 ± 1.07 µM | > 100 µM | 30.4 ± 2.55 µM | 29 ± 1.77 µM | 11 ± 0.97 µM | 18.9 ± 1.06 µM | > 100 µM | 1.07 | 0.83 |  |  |  |
| COc1cccc2c1C(=O)c1c(O)c3c(c(O)c1C2=O)C[C@@](O)(C(=O)CO)C[C@@H]3O[C@H]1C[C@H](N)[C@H](O)[C@H](C)O1 [Doxorubicin, reference compound] | 0.26 ± 0.03 µM |  |  | 52.9 ± 4.09 µM |  |  | 0.13 ± 0.01 µM | 1.78 ± 0.08 µM | 4.56 ± 0.48 µM | 0.02 µM | 0.98 ± 0.07 µM | 0.79 ± 0.08 µM | 3.73 | 3.79 | S and G2/M phase arrest | 6.14 |  |
| OO [H2O2, Hydrogen peroxide] |  |  |  |  |  |  |  |  |  |  |  |  |  |  |  |  | 94.30% |
